High-throughput results deposited in PubChem BioAssay by Broad Institute.
GASC1 inh = blocks human GASC-1 (KDM4C) demethylase activity | Q9H3R0 | GST-KDM4C 2-372, H3K9me3 peptide, LANCE TR-FRET | inhibition, % at 12.5 µM | 0.15% of 96,000 active | AID 720574;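 active = mean replicate inhibition above about 25%, with at least 55% of replicates also reaching it, limit read from the data, passing the limit was not always enough; inconclusive = only one of those two conditions met; inactive = neither condition met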
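Compound: one test concentration per compound; Material: GST-GASC-1 enzyme fragment 2-372; Amount: GASC-1 enzyme at 10 nM final in reaction; Also added: H3K9me3 peptide substrate, Fe(II), 2-oxoglutarate; Technique: LANCE TR-FRET; Times: 30 min demethylation and 1 h detection at room temperature.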
T cruzi growth-1 = blocks T. cruzi growth in NIH3T3 culture | T. cruzi beta-gal in NIH3T3, GalScreen luminescence, 90 h | inhibition, % at 8.34 µM | 5.9% of 77,000 active;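 active = mean inhibition above about 93%, with at least 55% of replicates each passing it, limit read from the data, passing the limit was not always enough; inconclusive = only one of those two conditions holds; inactive = neither condition holds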
Pf Dd2 growth = P. falciparum Dd2 growth inhibition; SYBR Green, 72 h; active compounds read low; activity change, % at 10 µM; 2.3% of 94,000 active; AID 1159554; in the data active = activity change below about -80%; inconclusive = no clear call, values can overlap the other calls
IDH1 R132H inh = IDH1 R132H (human) inhibition; O75874; inhibition, % at 10 µM; 0.18% of 70,000 active; AID 624101; IDH1 R132H reductase, diaphorase/resazurin fluorescence, 60 min; in the data active = inhibition above about 34%; inconclusive = no clear call, values can overlap the other calls; inactive = below about 11%
Target sequence (O75874 whole entry R132H): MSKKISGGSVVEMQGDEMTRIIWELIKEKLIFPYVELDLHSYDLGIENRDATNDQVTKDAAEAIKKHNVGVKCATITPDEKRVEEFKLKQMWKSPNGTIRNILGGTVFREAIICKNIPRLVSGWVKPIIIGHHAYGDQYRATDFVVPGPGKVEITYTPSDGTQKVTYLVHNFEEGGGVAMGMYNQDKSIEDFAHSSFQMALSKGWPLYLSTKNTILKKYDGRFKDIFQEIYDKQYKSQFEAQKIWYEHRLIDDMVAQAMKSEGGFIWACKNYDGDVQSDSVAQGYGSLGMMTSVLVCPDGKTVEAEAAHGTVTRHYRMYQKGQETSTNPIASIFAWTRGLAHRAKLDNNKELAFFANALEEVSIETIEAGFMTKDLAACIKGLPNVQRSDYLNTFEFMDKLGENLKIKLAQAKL
T cruzi growth-2 = Trypanosoma cruzi proliferation inhibition; shares compounds with T cruzi growth-1; T. cruzi beta-gal in NIH3T3, GalScreen luminescence, 90 h; inhibition, % at 8.35 µM; 72% of 5,600 active; AID 651739;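 active = mean replicate inhibition above about 95% and at least 55% of replicates individually reaching it, limit read from the data; inconclusive = only one of the two criteria is met; inactive = neither criterion is met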
T cruzi growth-3 = inhibitors of T. cruzi proliferation; T. cruzi beta-gal in NIH3T3, GalScreen luminescence, 90 h; 21% of 5,600 active; AID 651740; inhibition, % at 2.09 µM; shares compounds with T cruzi growth-1;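 active = mean inhibition above about 95%, with at least 55% of replicates also reaching it, limit read from the data; inconclusive = meets just one of the two conditions; inactive = meets neither condition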
3T3 cytotox = cytotoxicity in mouse NIH/3T3 fibroblasts. shares compounds with T cruzi growth-1. NIH/3T3 viability, CellTiter-Glo ATP luminescence, 90 h. cytotoxicity (signal decrease), % at 8.35 µM. 14% of 5,600 active;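 active = mean signal decrease across replicates above about 35% based on untreated-well scatter, with enough replicates individually passing, limit read from the data; inconclusive = no rule stated though some were filed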
3T3 cytotox 2 = cytotoxicity in mouse NIH/3T3 fibroblasts; AID 651744; inhibition, % at 24.9 µM; NIH/3T3 viability, CellTiter-Glo ATP luminescence, 90 h; shares compounds with T cruzi growth-1; 56% of 5,600 active;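 active = mean loss of cell viability signal at or above a set limit, and enough replicates individually reaching it; inconclusive = meets only the mean limit or only the replicate share; inactive = meets neither condition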
Of the large screens only hits and unclear results are named; the others gave an inactive call (follow-up assays come after a bar, where shown). Sampled rows, rich in hits. Any-hit rate of the full collection: about 5.8%.

CCCNC(=O)C[C@H]1C[C@@H]2c3cc(NC(=O)CN(C)C)ccc3O[C@@H]2[C@H](CO)O1	none
O=C1CN(Cc2ccc(F)cc2)C[C@@H]2[C@H](c3ccc(-c4ccccc4F)cc3)[C@@H](CO)N12	none (no result: T cruzi growth-1, IDH1 R132H inh)
O=C(Nc1cccc(F)c1)N1CC(=O)N2[C@H](C1)[C@H](c1ccc(C#Cc3cccnc3)cc1)[C@@H]2CO	none (no result: T cruzi growth-1, IDH1 R132H inh)
COc1ccccc1C#Cc1ccc2c(c1)O[C@@H](CN(C)Cc1ccccc1)[C@H](C)CN([C@H](C)CO)S2(=O)=O	T cruzi growth-1 118 | T cruzi growth-2 inconclusive | T cruzi growth-3 112 | 3T3 cytotox 45 | 3T3 cytotox 2 106
C[C@@H]1CN([C@@H](C)CO)C(=O)c2cc(NC(=O)c3ccccc3)ccc2O[C@@H](C)CCCCO[C@@H]1CN(C)S(=O)(=O)c1ccccc1	none (no result: IDH1 R132H inh)
C[C@H](CO)N1C[C@H](C)[C@@H](CN(C)C(=O)Nc2cccc(C(F)(F)F)c2)OCc2ccccc2-c2ccccc2C1=O	none
COc1ccc(NC(=O)Nc2ccc3c(c2)C(=O)N([C@H](C)CO)C[C@@H](C)[C@@H](CN(C)C(=O)Nc2ccc(OC)cc2)OCCCC[C@@H](C)O3)cc1	none (no result: T cruzi growth-1)
COc1ccc(NC(=O)Nc2cccc3c2O[C@@H](CN(C)Cc2ccc(Cl)c(Cl)c2)[C@@H](C)CN([C@@H](C)CO)C3=O)cc1	T cruzi growth-1 122 | T cruzi growth-2 99 | T cruzi growth-3 inactive | 3T3 cytotox inactive | 3T3 cytotox 2 51
COc1ccc2c3c(n(C)c2c1)[C@H](CO)N(Cc1ccc2c(c1)OCO2)CC31CCN(C)CC1	none (no result: T cruzi growth-1, IDH1 R132H inh)
C[C@@H]1CCCCO[C@@H](CN(C)Cc2ccc(Cl)c(Cl)c2)[C@@H](C)CN([C@@H](C)CO)C(=O)c2cc(NC(=O)Nc3ccc(F)cc3)ccc2O1	T cruzi growth-1 109 (no result: IDH1 R132H inh) | T cruzi growth-2 inconclusive | T cruzi growth-3 109 | 3T3 cytotox inactive | 3T3 cytotox 2 inactive
C[C@@H]1CN([C@H](C)CO)C(=O)c2cc(-c3cccnc3)cnc2O[C@@H]1CN(C)Cc1ccc(Oc2ccccc2)cc1	none
CC(C)CC#Cc1cnc2c(c1)C(=O)N([C@H](C)CO)C[C@H](C)[C@H](CN(C)C(=O)Cc1cccnc1)O2	none
COc1cccc(NC(=O)Cn2cnc3c(sc4nc5c(cc43)COC(C)(C)C5)c2=O)c1	none (no result: GASC1 inh, T cruzi growth-1, Pf Dd2 growth)
COC(=O)c1cc(NC(=O)CN(c2ccc(F)c(Cl)c2)S(C)(=O)=O)ccc1Cl	none (no result: GASC1 inh, T cruzi growth-1, Pf Dd2 growth)
COc1ccc(-c2cnc3c(c2)C(=O)N([C@@H](C)CO)C[C@@H](C)[C@H](CN(C)Cc2ccc(C(=O)O)cc2)O3)cc1	none
C[C@@H]1CN([C@H](C)CO)S(=O)(=O)c2ccc(C3=CCCC3)cc2O[C@@H]1CN(C)CC1CCOCC1	none (no result: T cruzi growth-1)
CCCN1[C@H](C(=O)NCCN2CCCC2)[C@@H](CO)[C@@H]2Cn3c(ccc(-c4cccnc4)c3=O)[C@@H]21	none (no result: IDH1 R132H inh)
O=C(C[C@@H]1CC[C@H]2[C@@H](COC[C@H](O)CN2C(=O)Nc2cccc(Cl)c2)O1)NCc1ccccc1F	T cruzi growth-1 119 (no result: IDH1 R132H inh) | T cruzi growth-2 inactive | T cruzi growth-3 inactive | 3T3 cytotox inactive | 3T3 cytotox 2 inactive
C[C@@H]1CN([C@@H](C)CO)C(=O)c2cc(NS(=O)(=O)c3ccc(F)cc3)ccc2O[C@@H](C)CCCCO[C@@H]1CN(C)Cc1ccccc1	T cruzi growth-1 105 | T cruzi growth-2 99 | T cruzi growth-3 inactive | 3T3 cytotox inactive | 3T3 cytotox 2 107
C[C@@H]1CN([C@@H](C)CO)C(=O)c2c(c3ccccc3n2C)-c2ccccc2CO[C@H]1CN(C)Cc1cccc(O)c1	none (no result: T cruzi growth-1, IDH1 R132H inh)
Cc1noc(C)c1S(=O)(=O)Nc1ccc2c(c1)C(=O)N([C@H](C)CO)C[C@H](C)[C@H](CN(C)Cc1ccc(C(=O)O)cc1)OCCCC[C@H](C)O2	none (no result: IDH1 R132H inh)
Cn1cnc(S(=O)(=O)N2CCCCN3[C@H](C2)[C@@H](c2ccc(-c4cccc(F)c4)cc2)[C@@H]3CO)c1	T cruzi growth-1 103.3 (no result: IDH1 R132H inh) | T cruzi growth-2 96.3 | T cruzi growth-3 inactive | 3T3 cytotox inactive | 3T3 cytotox 2 inconclusive
